Laboratory results from ChEMBL document CHEMBL2417367 (Bioorg Med Chem, 2013).

What was measured:
[1] = test system: MKN-45; experiment: cells; conditions: Homo sapiens, MKN-45, 72 h
[2] = test system: A549; experiment: Cytotoxicity against human A549 cells after 72 hrs by MTT assay; type: functional, cell-based; conditions: A549, 72 h
[3] = test system: HT-29; experiment: cells; conditions: Homo sapiens, HT-29, 72 h
[4] = test system: MDA-MB-231; experiment: Cytotoxicity against human MDA-MB-231 cells after 72 hrs by MTT assay; type: functional, cell-based; conditions: MDA-MB-231, 72 h
Summary of the method: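 Cells were grown in MEM with 10% FBS. About 4×10^3 cells per well were seeded and incubated 24 h at 37 °C in 5% CO2. Compounds were then added at set final concentrations for 72 h. MTT (final 5 µg/mL) was added for 4 h at 37 °C, and formazan was dissolved in DMSO and read at 492 nm against a 630 nm reference. Each line was tested three times; IC50 is mean ± SD.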

[5] = cells; conditions: Homo sapiens, U-87 MG, 72 h
[6] = test system: SMMC-7721; experiment: cells; conditions: Homo sapiens, SMMC-7721, 72 h
[7] = test system: NCI-H460; experiment: cells; conditions: Homo sapiens, NCI-H460, 72 h

| Compound | IC50 [1] [nM] | IC50 [2] [nM] | IC50 [3] [nM] | IC50 [4] [nM] | IC50 [5] [nM] | IC50 [6] [nM] | IC50 [7] [nM] |
| --- | --- | --- | --- | --- | --- | --- | --- |
| COc1cc2c(Oc3ccc(NC(=O)N/N=C/c4ccccc4)cc3F)ccnc2cc1OCCCN1CCC(C)CC1 | 510 | 300 | 240 | 930 |  |  |  |
| COc1cc2c(Oc3ccc(NC(=O)N/N=C/c4ccc[nH]4)cc3F)ccnc2cc1OCCCN1CCCCC1 | 930 | 540 | 440 | 1000 |  |  |  |
| COc1cc2c(Oc3ccc(NC(=O)N/N=C/c4ccco4)cc3F)ccnc2cc1OCCCN1CCCCC1 | 710 | 440 | 360 | 910 |  |  |  |
| COc1cc2c(Oc3ccc(NC(=O)N/N=C/c4ccc(Cl)cc4)cc3F)ccnc2cc1OCCCN1CCCCC1 | 470 | 220 | 98 | 940 | 24 | 410 | 63 |
| COc1cc2c(Oc3ccc(NC(=S)N/N=C/c4ccc(F)cc4F)cc3F)ccnc2cc1OCCCN1CCCCC1 | 680 | 190 | 330 | 950 |  |  |  |
| COc1cc2c(Oc3ccc(NC(=O)N/N=C/c4ccc([N+](=O)[O-])cc4)cc3F)ccnc2cc1OCCCN1CCCCC1 | 890 | 820 | 370 | 1400 |  |  |  |
| COc1cc2c(Oc3ccc(NC(=O)N/N=C/c4ccc(Cl)cc4)cc3F)ccnc2cc1OCCCN1CCC(C)CC1 | 620 | 170 | 140 | 1200 |  |  |  |
| COc1cc2c(Oc3ccc(NC(=O)N/N=C/c4ccc(F)c(F)c4)cc3F)ccnc2cc1OCCCN1CCCCC1 | 710 | 270 | 380 | 1300 |  |  |  |
| COc1cc2c(Oc3ccc(NC(=O)N/N=C/c4ccc(F)cc4)cc3F)ccnc2cc1OCCCN1CCC(C)CC1 | 610 | 110 | 83 | 930 |  |  |  |
| COc1cc2c(Oc3ccc(NC(=O)N/N=C/c4cccnc4)cc3F)ccnc2cc1OCCCN1CCCCC1 | 790 | 460 | 320 | 880 |  |  |  |
| COc1cc2c(Oc3ccc(NC(=O)N/N=C/c4ccccc4C#N)cc3F)ccnc2cc1OCCCN1CCCCC1 | 520 | 190 | 260 | 610 |  |  |  |
| COc1cc2c(Oc3ccc(NC(=O)N/N=C/C(C)C)cc3F)ccnc2cc1OCCCN1CCCCC1 | 2000 | 1900 | 1100 | 2700 |  |  |  |
| COc1cc2c(Oc3ccc(NC(=O)N/N=C/c4ccc(OC(F)(F)F)cc4)cc3F)ccnc2cc1OCCCN1CCOCC1 | 1200 | 880 | 1400 | 1800 |  |  |  |
| COc1cc2c(Oc3ccc(NC(=O)N/N=C/c4ccc(F)cc4)cc3F)ccnc2cc1OCCCN1CCCCC1 | 490 | 89 | 130 | 820 |  | 330 | 69 |
| COc1cc2c(Oc3ccc(NC(=O)N/N=C/c4ccccc4F)cc3F)ccnc2cc1OCCCN1CCC(C)CC1 | 490 | 220 | 180 | 880 |  |  |  |
| COc1cccc(/C=N/NC(=O)Nc2ccc(Oc3ccnc4cc(OCCCN5CCCCC5)c(OC)cc34)c(F)c2)c1 | 730 | 340 | 330 | 1200 |  |  |  |
| COc1cc2c(Oc3ccc(NC(=O)N/N=C/c4ccc(Cl)cc4)cc3F)ccnc2cc1OCCCN1CCCC1 | 610 | 410 | 180 | 1300 |  |  |  |
| COc1cc2c(Oc3ccc(NC(=O)N/N=C/c4ccc(F)cc4F)cc3F)ccnc2cc1OCCCN1CCCCC1 | 560 | 78 | 190 | 850 | 18 | 300 | 77 |
| COc1cc2c(Oc3ccc(NC(=O)N/N=C/c4ccccc4)cc3F)ccnc2cc1OCCCN1CCCC1 | 770 | 420 | 440 | 950 |  |  |  |

| Compound | IC50 [1] [nM] | IC50 [2] [nM] | IC50 [3] [nM] | IC50 [4] [nM] | IC50 [5] [nM] | IC50 [6] [nM] | IC50 [7] [nM] |
| --- | --- | --- | --- | --- | --- | --- | --- |
| COc1cc2c(Oc3ccc(NC(=O)N/N=C/c4c(C)cc(C)cc4C)cc3F)ccnc2cc1OCCCN1CCCCC1 | 650 | 1900 | 700 | 1100 |  |  |  |
| COc1cc2c(Oc3ccc(NC(=O)N/N=C/c4ccccc4[N+](=O)[O-])cc3F)ccnc2cc1OCCCN1CCCCC1 | 480 | 190 | 150 | 550 |  |  |  |
| COc1cc2c(Oc3ccc(NC(=O)N/N=C/c4ccc(F)cc4)cc3F)ccnc2cc1OCCCN1CCOCC1 | 560 | 200 | 96 | 1600 |  |  |  |
| COc1cc2c(Oc3ccc(NC(=S)N/N=C/c4ccco4)cc3F)ccnc2cc1OCCCN1CCCCC1 | 880 | 470 | 400 | 1100 |  |  |  |
| C=CCc1cccc(/C=N/NC(=O)CN2CCN(Cc3ccccc3)CC2)c1O [PAC-1] | 820 |  | 830 | 4600 |  |  |  |
| COc1cc2c(Oc3ccc(NC(=S)N/N=C/c4ccccc4[N+](=O)[O-])cc3F)ccnc2cc1OCCCN1CCCCC1 | 450 | 250 | 140 | 830 |  |  |  |
| COc1cc2c(Oc3ccc(NC(=O)N/N=C/c4ccc(F)cc4)cc3F)ccnc2cc1OCCCN1CCCC1 | 590 | 270 | 220 | 1300 |  |  |  |
| COc1cc2c(Oc3ccc(NC(=O)N/N=C/c4cccc([N+](=O)[O-])c4)cc3F)ccnc2cc1OCCCN1CCCCC1 | 760 | 750 | 320 | 1000 |  |  |  |
| COc1cc2c(Oc3ccc(NC(=O)N/N=C/c4ccc(C(F)(F)F)cc4)cc3F)ccnc2cc1OCCCN1CCOCC1 | 780 | 790 | 1100 | 1100 |  |  |  |
| COc1cc2c(Oc3ccc(NC(=O)N/N=C/c4ccccc4C(F)(F)F)cc3F)ccnc2cc1OCCCN1CCCCC1 | 590 | 130 | 160 | 730 |  |  |  |
| COc1cc2c(Oc3ccc(NC(=O)N/N=C/c4ccccc4F)cc3F)ccnc2cc1OCCCN1CCCCC1 | 570 | 130 | 220 | 920 |  |  |  |
| COc1cc2c(Oc3ccc(NC(=O)N/N=C/c4ccc(Cl)cc4)cc3F)ccnc2cc1OCCCN1CCOCC1 | 640 | 330 | 160 | 1200 |  |  |  |
| COc1cc2c(Oc3ccc(NC(=O)NNCc4ccc(F)cc4F)cc3F)ccnc2cc1OCCCN1CCC(C)CC1 | 860 | 350 | 660 | 1300 |  |  |  |
| COc1ccc(OC)c(/C=N/NC(=O)Nc2ccc(Oc3ccnc4cc(OCCCN5CCCCC5)c(OC)cc34)c(F)c2)c1 | 860 | 860 | 590 | 1500 |  |  |  |
| COc1cc2c(Oc3ccc(NC(=O)N/N=C/c4ccccc4)cc3F)ccnc2cc1OCCCN1CCCCC1 | 580 | 160 | 180 | 1000 |  |  |  |
| COc1cc2c(Oc3ccc(NC(=O)N/N=C(\C)c4ccccc4)cc3F)ccnc2cc1OCCCN1CCCCC1 | 640 | 160 | 200 | 960 |  |  |  |
| COc1cc2c(Oc3ccc(NC(=O)N/N=C/c4ccccc4)cc3F)ccnc2cc1OCCCN1CCOCC1 | 670 | 350 | 200 | 2100 |  |  |  |
| CC/C(=N\NC(=O)Nc1ccc(Oc2ccnc3cc(OCCCN4CCCCC4)c(OC)cc23)c(F)c1)c1ccccc1 | 930 | 290 | 330 | 1100 |  |  |  |
